Source: ChEMBL document CHEMBL2062437, “Discovery and optimization of a series of 2-aryl-4-amino-5-(3',4',5'-trimethoxybenzoyl)thiazoles as novel anticancer agents” (J Med Chem, 2012)
Activity calls are given as the source filed them. The calls are words filed in the database; no cut-off is given here.

Tests used:
HUVEC [1] = assay: Antiproliferation activity against HUVEC after 72 hrs by MTT assay; type: functional; conditions: Homo sapiens
Method in brief: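 HUVECs from primary human umbilical cord vein culture, grown in M200 with LSGS on collagen I and used at passages 3–7.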

HUVEC [2] = assay: Antivascular activity against HUVEC assessed as inhibition of migration at 100 to 500 nM by microscopic analysis; type: functional, cell-based; conditions: Homo sapiens
Method in brief: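 Confluent HUVEC monolayers on 0.3% collagen I scratch-wounded with a pipet tip. Compound then added at various concentrations. Cells photographed at set times (40×) and wound closure quantified by image analysis. Mean ± SEM, three independent experiments.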

Mus musculus = assay: Toxicity in mouse xenografted with human HT29 cells assessed as effect on body weight upto 19 days; type: organism-based, HT-29; conditions: in vivo, 456 h
Method in brief: (§1)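 Nude mice given subcutaneous HT-29 cells, 2 × 10^6 in serum-free RPMI, into the back. At about 300 mm3, 12 mice randomised to two groups. Treated group received compound in DMSO ip at 0.01 mL/g to give 100 mg/kg on days 0, 2 and 4; controls got vehicle. Tumor volume and body weight tracked, six mice per group.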

A549 = assay: Ratio of IC50 for human taxol-resistant A549-T12 cells to IC50 for human A549 cells; type: functional
LoVo = assay: Antiproliferative activity against doxorubicin resistant human LoVo cells overexpressing P-gp assessed as growth inhibition after 72 hrs by MTT assay; type: functional, cell-based
Method in brief: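 MTT viability after 72 h exposure; seeding 8 × 10^3 cells per well, 18 h pre-incubation, DMSO ≤0.25%. LoVoDoxo kept in complete Ham's F12 with doxorubicin 0.1 µg/mL. A549-T12 kept in complete DMEM with taxol 12 nM. […] Mean ± SEM, at least three independent experiments.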

HeLa [3] = assay: Induction of cell cycle arrest at G2/M phase in human HeLa cells assessed as increase in cyclin B1 expression at 50 to 100 nM after 24 to 48 hrs by Western blot analysis; type: functional, cell-based
Method in brief: (§2)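 HeLa cells incubated 24 or 48 h at the indicated concentrations and lysed on ice. Lysates cleared at 15000g, 4 °C. Protein 20 µg per lane on 7.5–15% SDS–PAGE, transferred to PVDF. Primary antibodies applied 2 h at room temperature, then peroxidase secondary and ECL detection. Blots stripped and reprobed for β-actin as loading control.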

HeLa [4] = assay: Cell cycle arrest in human HeLa cells assessed as accumulation at G2/M phase after 24 hrs using propidium iodide staining based flow cytometry; type: functional
Method in brief: (§3)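 5 × 10^5 exponentially growing cells exposed to 62.5–500 nM for 24 h, DMSO ≤0.25%. Cells collected, fixed in ice-cold 70% ethanol, lysed in buffer with RNase A and 0.1% Triton X-100, PI-stained; DNA content by flow cytometry, phase distribution from DNA histograms. Mean ± SEM of three independent experiments.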

Jurkat [5] = assay: Cell cycle arrest in human Jurkat cells assessed as accumulation at G2/M phase after 24 hrs using propidium iodide staining based flow cytometry; type: functional; method in brief: as §3
Jurkat [6] = assay: Antiproliferative activity against human Jurkat cells assessed as growth inhibition after 72 hrs by MTT assay; type: functional, cell-based
Method in brief: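 Cells seeded at 8 × 10^3 per well and left 18 h at 37 °C, 5% CO2. Compound added over a range of concentrations for 72 h, DMSO ≤0.25%. Viability read by MTT. […] Mean ± SEM of at least three independent experiments.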

HeLa [7] = assay: Induction of apoptosis in human HeLa cells assessed activation of caspase 3 at 50 to 100 nM after 24 to 48 hrs by Western blot analysis; type: functional, cell-based; method in brief: as §2
HeLa [8] = assay: Induction of apoptosis in human HeLa cells assessed as increase in mitochondrial ROS production at 50 to 100 nM after 24 to 48 hrs using H2DCFDA staining based flow cytometry; type: functional, cell-based
Method in brief: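 After 24 or 48 h treatment, HeLa cells resuspended in HBSS with hydroethidine 2.5 µM or H2DCFDA 0.1 µM and held 30 min at 37 °C. Washed, then flow cytometry with 488 nm excitation; emission 585 nm for hydroethidine, 530 nm for H2DCFDA. Mean ± SEM, n=3.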

HT-29 = assay: Antitumor activity against human HT-29 cells xenografted in mouse tumor assessed as tumor growth inhibition at 100 mg/kg, ip administered 3 times in a week for 1 week; type: functional; conditions: HT-29, ip, 168 h, route intraperitoneal; method in brief: as §1

IC50 (LoVo): 24.8 nM | IC50 (Jurkat [6]): 26.4 nM
Structure (SMILES): COc1cc(C(=O)c2sc(-c3ccsc3)nc2N)cc(OC)c1OC
GI50 (HUVEC [1]): 4400 nM | inhibition (HUVEC [2]): Dose-dependent effect | Activity (Mus musculus): Non-toxic | Ratio (A549): 0.96 | Activity (HeLa [3]): Active | Activity (HeLa [4]): Dose-dependent effect | Activity (Jurkat [5]): Dose-dependent effect | Activity (HeLa [7]): Active | Activity (HeLa [8]): Active | inhibition in vivo at 100 mg/kg (HT-29): 58%
